Each block holds one molecule with its values, some of them ahead of it. The source made the active and inactive calls. The calls are words filed in the database; no cut-off is given here.
Experiments:
[1] = system: HCT-116; experiment: Antiproliferative activity against human HCT116 cells assessed as reduction in cell growth incubated for 72 hrs by CellTiter-Glo assay; type: functional, cell-based; conditions: HCT-116, 72 h
Procedure, shortened: (§1)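 Cells (H1299 in RPMI 1640; HCT116 and A375 in DMEM; 10% FBS, 37 °C, 5% CO2) plated at 2000 per well, left 24 h, then exposed to ten concentrations or DMSO for 72 h. CellTiter-Glo added, 30 min at room temperature in dark, luminescence read. IC50 fitted from triplicate experiments.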

[2] = system: NCI-H1299; experiment: Antiproliferative activity against human H1299 cells assessed as reduction in cell growth incubated for 72 hrs by CellTiter-Glo assay; type: functional, cell-based; conditions: NCI-H1299, 72 h; procedure, shortened: as §1
[3] = system: A-375; experiment: Antiproliferative activity against human A375 cells assessed as reduction in cell growth incubated for 72 hrs by CellTiter-Glo assay; type: functional, cell-based; conditions: A-375, 72 h; procedure, shortened: as §1
[4] = biological target: T1, Pyruvate kinase PKM (Homo sapiens, UniProt P14618); experiment: Activation of human recombinant His-tagged PKM2 expressed in Escherichia coli assessed as maximal activity using PEP as substrate measured at 30 sec between 3 and 6 mins in presence of […] by fluorescent pyruvate kinase-lactate dehydrogenase coupled assay relative to control
Procedure, shortened: (§2)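 Pyruvate kinase activity read by fluorescent pyruvate kinase–lactate dehydrogenase coupled assay; AC50 and maximal activation are means of at least two determinations.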
Target sequence in this assay (P14618 2-531 limits assumed): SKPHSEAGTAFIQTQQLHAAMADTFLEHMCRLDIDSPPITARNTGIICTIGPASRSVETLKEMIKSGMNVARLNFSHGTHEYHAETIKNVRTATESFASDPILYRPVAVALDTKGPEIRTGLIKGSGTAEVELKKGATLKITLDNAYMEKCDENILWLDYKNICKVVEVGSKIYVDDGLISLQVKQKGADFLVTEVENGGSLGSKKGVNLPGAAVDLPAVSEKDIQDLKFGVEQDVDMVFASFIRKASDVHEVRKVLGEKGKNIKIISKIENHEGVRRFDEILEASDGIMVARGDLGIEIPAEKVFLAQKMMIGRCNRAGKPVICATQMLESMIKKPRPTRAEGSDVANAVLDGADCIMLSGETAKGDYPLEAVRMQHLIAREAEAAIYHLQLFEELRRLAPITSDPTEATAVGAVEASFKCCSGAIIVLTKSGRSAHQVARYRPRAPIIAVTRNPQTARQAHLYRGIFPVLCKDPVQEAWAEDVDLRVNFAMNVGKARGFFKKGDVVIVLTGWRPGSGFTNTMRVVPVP

[5] = biological target: T1, Pyruvate kinase PKM; experiment: Activation of human recombinant His-tagged PKM2 expressed in Escherichia coli using PEP as substrate measured at 30 sec between 3 and 6 mins in presence of […] by fluorescent pyruvate kinase-lactate dehydrogenase coupled assay; procedure, shortened: as §2
Target sequence in this assay (P14618 whole entry): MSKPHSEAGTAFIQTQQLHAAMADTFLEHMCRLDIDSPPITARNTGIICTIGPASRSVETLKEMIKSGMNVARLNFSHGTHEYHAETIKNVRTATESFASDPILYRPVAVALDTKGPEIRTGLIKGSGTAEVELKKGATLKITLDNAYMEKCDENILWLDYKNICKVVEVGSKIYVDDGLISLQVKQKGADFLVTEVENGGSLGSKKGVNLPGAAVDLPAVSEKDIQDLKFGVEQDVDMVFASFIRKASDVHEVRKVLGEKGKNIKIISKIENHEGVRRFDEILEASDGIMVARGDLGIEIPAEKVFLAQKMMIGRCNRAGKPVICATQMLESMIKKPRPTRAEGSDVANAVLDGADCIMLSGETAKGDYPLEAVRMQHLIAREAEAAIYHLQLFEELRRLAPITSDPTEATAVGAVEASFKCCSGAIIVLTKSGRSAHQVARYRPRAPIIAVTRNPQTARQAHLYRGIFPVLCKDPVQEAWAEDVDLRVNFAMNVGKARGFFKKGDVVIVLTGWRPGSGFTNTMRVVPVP

[6] = system: A-375; experiment: Induction of apoptosis in human A375 cells assessed as late apoptotic cells level at 1 uM incubated for 24 hrs by AnnexinV-FITC/propidium iodide staining-based flow cytometric analysis (reference value: 6.64%); type: functional
Procedure, shortened: (§3)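 A375 cells seeded at 6×10^5 per well, grown 24 h, then given fresh medium with compound for 24 h. Harvested by trypsinization, washed twice in ice-cold PBS, stained with Annexin V-FITC/PI and analysed by flow cytometry. Annexin V+/PI− scored early, Annexin V+/PI+ late apoptotic, double-negative live.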

[7] = biological target: Serine/threonine-protein kinase B-raf (Homo sapiens) (UniProt P15056); experiment: Inhibition of B-raf (unknown origin) at 10 uM
Chain of Serine/threonine-protein kinase B-raf (Homo sapiens) (P15056 whole entry): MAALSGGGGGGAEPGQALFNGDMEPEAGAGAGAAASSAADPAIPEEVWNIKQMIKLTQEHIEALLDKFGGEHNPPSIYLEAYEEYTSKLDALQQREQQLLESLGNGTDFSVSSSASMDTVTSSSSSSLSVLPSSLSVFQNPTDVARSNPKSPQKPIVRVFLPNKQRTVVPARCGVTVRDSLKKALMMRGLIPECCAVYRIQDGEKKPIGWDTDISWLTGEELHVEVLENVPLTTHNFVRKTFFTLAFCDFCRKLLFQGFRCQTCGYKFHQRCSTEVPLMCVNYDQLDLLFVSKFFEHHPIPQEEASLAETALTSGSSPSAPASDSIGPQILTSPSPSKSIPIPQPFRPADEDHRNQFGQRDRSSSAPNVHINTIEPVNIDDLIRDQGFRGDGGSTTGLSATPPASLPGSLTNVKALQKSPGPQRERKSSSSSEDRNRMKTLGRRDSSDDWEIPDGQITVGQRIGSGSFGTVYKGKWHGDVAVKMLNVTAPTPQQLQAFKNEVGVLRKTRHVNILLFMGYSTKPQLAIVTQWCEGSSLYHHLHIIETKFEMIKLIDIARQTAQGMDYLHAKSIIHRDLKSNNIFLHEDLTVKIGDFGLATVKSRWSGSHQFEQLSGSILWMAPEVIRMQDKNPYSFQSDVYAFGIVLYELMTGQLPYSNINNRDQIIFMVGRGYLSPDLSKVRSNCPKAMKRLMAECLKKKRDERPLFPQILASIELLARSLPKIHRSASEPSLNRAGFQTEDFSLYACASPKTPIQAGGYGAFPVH
Procedure, shortened: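 B-raf tested by single-point binding at 10 μM.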

[8] = system: A-375; experiment: Induction of apoptosis in human A375 cells assessed as early apoptotic cells level at 2 uM incubated for 24 hrs by AnnexinV-FITC/propidium iodide staining-based flow cytometric analysis (reference value: 2.89%); type: functional; procedure, shortened: as §3
[9] = system: A-375; experiment: Cytotoxicity in human A375 cells assessed as reduction in cel viability at 4 uM incubated for 24 hrs; type: functional, cell-based
[10] = Cytotoxicity against mouse C2C12 cells assessed as reduction in cell viability at 20 uM incubated for 72 hrs by CellTiter-Glo assay relative to control; type: cell-based; conditions: read-out: INH
[11] = system: A-375; experiment: Induction of autophagy in human A375 cells assessed as increase in LC3-1 to LC3-2 transition at 1 to 4 uM incubated for 24 hrs by immunoflourescence assay; type: functional, cell-based
Procedure, shortened: (§4)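 A375 cells seeded at 60% per well, then treated with compound or DMSO for 24 h. Fixed in 3% PFA/0.1% glutaraldehyde, blocked overnight at 4 °C, immunostained with rabbit anti-LC3B plus Hoechst 33258. High content imaging quantified cytoplasmic LC3B intensity and LC3B spot area.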

[12] = system: A-375; experiment: Induction of apoptosis in human A375 cells assessed as necrotic cells level at 2 uM incubated for 24 hrs by AnnexinV-FITC/propidium iodide staining-based flow cytometric analysis (reference value: 0.96%); type: functional; procedure, shortened: as §3
[13] = system: A-375; experiment: Induction of apoptosis in human A375 cells assessed as apoptotic cells at 1 to 4 uM incubated for 24 hrs by AnnexinV-FITC/propidium iodide staining-based flow cytometric analysis relative to control; type: functional, cell-based; procedure, shortened: as §3
[14] = system: A-375; experiment: Anti-migration activity against human A375 cells assessed as inhibition of cell migration speed incubated for 24 hrs; type: functional, cell-based
Procedure, shortened: (§5)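 A375 cells seeded at 60% per well, grown 24 h, then given six concentrations or DMSO. Migration speed and accumulated distance tracked in real time by live-cell high content imaging (Operetta) over 24 h. Data from triplicate experiments.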

[15] = biological target: T1, Pyruvate kinase PKM; experiment: Inhibition of nuclear translocation of PKM2 in human A375 cells assessed as retardation of in nuclear accumulation of PKM2 at 1 to 4 uM incubated for 12 hrs by Hoechst staining-based immunofluorescent microscopic analysis; type: cell-based
Procedure, shortened: (§6)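 A375 cells seeded at 60% per well, grown 24 h at 37 °C, then treated with three concentrations, DMSO or NZT for 24 h (12 h in a separate run). Fixed 10 min in 3% PFA/0.1% glutaraldehyde, blocked overnight at 4 °C (3% BSA, 0.2% Triton X-100), stained with rabbit anti-PKM2 2 h, then secondary plus Hoechst 33258 1 h. Imaged on Operetta high content system; cytoplasmic fluorescence intensity quantified.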
Target sequence in this assay (P14618 2-531 limits assumed): as the sequence (P14618 2-531 limits assumed) above

[16] = system: A-375; experiment: Anti-migration activity against human A375 cells assessed as inhibition of cell migration distance incubated for 24 hrs; type: functional, cell-based; procedure, shortened: as §5
[17] = Cytotoxicity against human HELF cells assessed as reduction in cell viability at 20 uM incubated for 72 hrs by CellTiter-Glo assay relative to control; type: cell-based; conditions: read-out: INH
[18] = system: A-375; experiment: Antitumor activity in human A375 cells xenografted in BALB/C mouse assessed as reduction in tumor volume at 50 mg/kg, po bid for 14 days measured on day 22; type: functional, organism-based
Procedure, shortened: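 Male BALB/c athymic nude mice, six weeks old, 18–20 g, inoculated subcutaneously with A375 cells (5×10^7 cells/mL in DMEM, 0.2 mL). At 100–300 mm³ (7 days), randomized, n = 6 per group, dosed orally bid for 14 days; vehicle 0.5% CMCNa. Tumor volume ((width)²×length/2) and body weight measured 2–3 times weekly; tumors excised and weighed at day 22.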

[19] = system: A-375; experiment: Induction of apoptosis in human A375 cells assessed as late apoptotic cells level at 2 uM incubated for 24 hrs by AnnexinV-FITC/propidium iodide staining-based flow cytometric analysis (reference value: 6.64%); type: functional; procedure, shortened: as §3
[20] = system: A-375; experiment: Induction of apoptosis in human A375 cells assessed as viable cells level at 2 uM incubated for 24 hrs by AnnexinV-FITC/propidium iodide staining-based flow cytometric analysis (reference value: 89.51%); type: functional; procedure, shortened: as §3
[21] = system: A-375; experiment: Induction of apoptosis in human A375 cells assessed as viable cells level at 1 uM incubated for 24 hrs by AnnexinV-FITC/propidium iodide staining-based flow cytometric analysis (reference value: 89.51%); type: functional; procedure, shortened: as §3
[22] = Cytotoxicity against human HELF cells assessed as reduction in cell viability incubated for 72 hrs by CellTiter-Glo assay; type: cell-based
[23] = Toxicity in BALB/C mouse xenografted with human A375 cells assessed as reduction in body weight at 50 mg/kg, po bid for 14 days measured on day 22; conditions: in vivo, 336 h
[24] = species: Homo sapiens; experiment: Inhibition of nuclear translocation of PKM2 in human A375 cells assessed as retardation of in nuclear accumulation of PKM2 at 1 to 4 uM incubated for 24 hrs by Hoechst staining-based immunofluorescent microscopic analysis; type: cell-based; procedure, shortened: as §6
[25] = system: A-375; experiment: Induction of apoptosis in human A375 cells assessed as early apoptotic cells level at 4 uM incubated for 24 hrs by AnnexinV-FITC/propidium iodide staining-based flow cytometric analysis (reference value: 2.89%); type: functional; procedure, shortened: as §3
[26] = system: C2C12; experiment: Cytotoxicity against mouse C2C12 cells assessed as reduction in cell viability incubated for 72 hrs by CellTiter-Glo assay; type: cell-based; conditions: C2C12, 72 h
[27] = system: A-375; experiment: Induction of apoptosis in human A375 cells assessed as late apoptotic cells level at 4 uM incubated for 24 hrs by AnnexinV-FITC/propidium iodide staining-based flow cytometric analysis (reference value: 6.64%); type: functional; procedure, shortened: as §3
[28] = system: A-375; experiment: Induction of apoptosis in human A375 cells assessed as necrotic cells level at 4 uM incubated for 24 hrs by AnnexinV-FITC/propidium iodide staining-based flow cytometric analysis (reference value: 0.96%); type: functional; procedure, shortened: as §3
[29] = system: A-375; experiment: Induction of apoptosis in human A375 cells assessed as early apoptotic cells level at 1 uM incubated for 24 hrs by AnnexinV-FITC/propidium iodide staining-based flow cytometric analysis (reference value: 2.89%); type: functional; procedure, shortened: as §3
[30] = system: A-375; experiment: Inhibition of nuclear translocation of PKM2 in human A375 cells assessed as cell death of PKM2 at 4 uM incubated for 24 hrs by Hoechst staining-based fluorescent microscopic analysis; type: functional
[31] = system: A-375; experiment: Induction of apoptosis in human A375 cells assessed as necrotic cells level at 1 uM incubated for 24 hrs by AnnexinV-FITC/propidium iodide staining-based flow cytometric analysis (reference value: 0.96%); type: functional; procedure, shortened: as §3
[32] = system: A-375; experiment: Induction of autophagy in human A375 cells assessed as increase inLC3B spot area at 1 to 4 uM incubated for 24 hrs by immunoflourescence assay; type: functional, cell-based; procedure, shortened: as §4
[33] = system: A-375; experiment: Induction of apoptosis in human A375 cells assessed as viable cells level at 4 uM incubated for 24 hrs by AnnexinV-FITC/propidium iodide staining-based flow cytometric analysis (reference value: 89.51%); type: functional; procedure, shortened: as §3

IC50 [1]: 2060 nM
IC50 [2]: 2500 nM
IC50 [3]: 410 nM
%max [4]: 122%
AC50 ([5]; read-out: AC50): 1140 nM
SMILES: O=C(CCSC(=S)NCc1cccnc1)c1c[nH]c2nccc(Cl)c12

%max [4]: inactive
AC50 [5]: Not Active
SMILES: Cc1ccc2c(C(=O)CCSC(=S)NCc3cccnc3)c[nH]c2n1

IC50 [1]: 9080 nM
IC50 [2]: > 10000 nM
IC50 [3]: 2770 nM
%max [4]: 148%
AC50 ([5]; read-out: AC50): 450 nM
SMILES: O=C(CCSC(=S)NCc1cccnc1)c1c(-c2ccccc2)nn2ncccc12

IC50 [1]: 3520 nM
IC50 [2]: 4200 nM
IC50 [3]: 1340 nM
%max [4]: 93%
AC50 ([5]; read-out: AC50): 3930 nM
SMILES: O=C(CCSC(=S)NCc1cccnc1)c1cn(C2CCC2)c2ncccc12

IC50 [1]: 4900 nM
IC50 [2]: > 10000 nM
IC50 [3]: 1990 nM
%max [4]: 83%
AC50 ([5]; read-out: AC50): 610 nM
SMILES: O=C(CCSC(=S)NCc1cccnc1)c1c[nH]c2nccc(Br)c12

IC50 [1]: 710 nM
inhibition [7]: 41%
Activity [15]: Active
IC50 [2]: 2280 nM
IC50 [3]: 280 nM
%max [4]: 149%
AC50 ([5]; read-out: AC50): 2670 nM
SMILES: O=C(CCSC(=S)NCc1cccnc1)c1cn(CC(F)F)c2ncccc12
Activity [6]: 8.09%
Activity [8]: 14.01%
Activity [9]: Active
cytotoxicity at 72 h, 20 µM [10]: 46%
Activity [11]: Dose-dependent effect
Activity [12]: 2.11%
Activity [13]: Dose-dependent effect
Activity [14]: Dose-dependent effect
Activity [16]: Dose-dependent effect
cytotoxicity at 72 h, 20 µM [17]: 10%
Activity [18]: Active
Activity [19]: 6.98%
Activity [20]: 76.9%
Activity [21]: 86.39%
IC50 [22]: > 20000 nM
Activity [23]: Non-Toxic
inhibition [24]: Dose-dependent effect
Activity [25]: 18.55%
IC50 [26]: > 20000 nM
Activity [27]: 9.76%
Activity [28]: 4.45%
Activity [29]: 3.95%
inhibition [30]: Active
Activity [31]: 1.57%
Activity [32]: Dose-dependent effect
Activity [33]: 67.24%

%max [4]: inactive
AC50 ([5]; read-out: AC50): > 20000 nM
SMILES: O=C(CCSC(=S)NCc1cccnc1)c1c[nH]c2ncc(-c3ccc(Cl)cc3)cc12

IC50 [1]: 840 nM
IC50 [2]: 9510 nM
IC50 [3]: 210 nM
%max [4]: 42%
AC50 ([5]; read-out: AC50): 4560 nM
SMILES: O=C(CCSC(=S)NCc1cccnc1)c1cn(C2CC2)c2ncccc12

IC50 [1]: 940 nM
IC50 [2]: 2090 nM
IC50 [3]: 290 nM
%max [4]: 114%
AC50 ([5]; read-out: AC50): 4350 nM
SMILES: Cn1cc(C(=O)CCSC(=S)NCc2cccnc2)c2cccnc21

Source: ChEMBL document CHEMBL4346662, “Synthesis of novel 7-azaindole derivatives containing pyridin-3-ylmethyl dithiocarbamate moiety as potent PKM2 activators and PKM2 nucleus translocation inhibitors” (Eur J Med Chem, 2019)
